Assay results reported in publication PMC10582660 (Clinical and Translational Science, 2023).

Experiments:
[1] = Follow-up exploratory clinical study: plasma pharmacokinetics; format: in vivo, human; details: for Cmax / Tmax / AUC(0-t): both, human, plasma, oral; for AUC(0-t): AUC0–48h, geometric mean (CV%)
Outline: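 Six healthy adults (3 male, 3 female) in sequential arms ≥7 days apart: oral test compound with water, then with acute brewed green tea, then tea alone. Plasma sampled 0–48 h at the main-study times. Analysed by UHPLC–MS/MS for parent and glucuronides. […] Green tea/baseline ratios on log-transformed data, paired two-tailed t-test.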

OCT1 = molecular target: T1, OCT1 (Homo sapiens, UniProt O15245); assay: Raloxifene as a substrate for uptake transporters; format: in vitro ADME; details: raloxifene 1, 10 μM, 2, 20 min, two‐fold cutoff
T1 sequence (O15245 1-554): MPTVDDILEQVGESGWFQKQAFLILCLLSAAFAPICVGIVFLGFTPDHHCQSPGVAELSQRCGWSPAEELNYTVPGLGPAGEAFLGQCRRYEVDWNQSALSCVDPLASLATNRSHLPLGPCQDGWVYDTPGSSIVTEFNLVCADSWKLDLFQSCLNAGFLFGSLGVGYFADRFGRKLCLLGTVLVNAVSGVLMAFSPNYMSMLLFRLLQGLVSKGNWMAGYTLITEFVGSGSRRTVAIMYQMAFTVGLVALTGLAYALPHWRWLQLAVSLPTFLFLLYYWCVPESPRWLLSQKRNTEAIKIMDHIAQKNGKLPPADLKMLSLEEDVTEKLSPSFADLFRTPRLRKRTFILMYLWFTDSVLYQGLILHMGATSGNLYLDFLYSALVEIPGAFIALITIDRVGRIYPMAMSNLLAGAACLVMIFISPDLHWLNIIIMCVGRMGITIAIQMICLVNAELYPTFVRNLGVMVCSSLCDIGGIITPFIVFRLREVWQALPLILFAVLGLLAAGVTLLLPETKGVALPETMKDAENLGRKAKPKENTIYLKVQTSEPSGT
Outline: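 Uptake of test compound (1 and 10 μM, 2 and 20 min) measured in transporter-expressing HEK293 or MDCKII cells or inside-out membrane vesicles. Run with positive-control probe substrates and inhibitors, plus empty-vector or untransfected control cells. Fold-accumulation relative to control cells judged against a two-fold cutoff for substrate status.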

[2] = follow-up study, acute green tea vs baseline

For `O=C(c1ccc(OCCN2CCCCC2)cc1)c1c(-c2ccc(O)cc2)sc2cc(O)ccc12` [Raloxifene, raloxifene, reference compound], the Cmax [1] was 0.28 nM, the Tmax [1] was 1 h and the Cmax ([1]; 60 mg) was 0.32 nM. The Tmax ([1]; 60 mg) was 1.25 h, the AUC(0-t) ([1]; 60 mg, follow-up study, six healthy adults, baseline) was 8.25 nM·h and the AUC(0-t) ([1]; follow-up study, acute green tea) was 7.46 nM·h. The “AUC0–48h green tea/baseline ratio (90% CI)” value [1, 2] was 0.90 (0.77–1.03), the “Cmax,1 green tea/baseline ratio (90% CI)” value [1, 2] was 0.87 (0.72–1.07) and the “magnitude of the decrease in raloxifene AUC with green tea” value ([1]; follow‐up study) was 10%. The “fold‐accumulation” value (OCT1) was 1.13–1.52.
